Assay results pooled from the literature.
Cell line: PC-3
Observed: cell growth or viability

| SMILES | test | setting | measurement | value |
| --- | --- | --- | --- | --- |
| O=C(CN1C(=O)/C(=C/c2ccccc2O)SC1=S)Nc1ccccc1 | MTT | 10 µM | inhibition | 36.2% |
| COc1ccc(C(=O)/C=C/c2c(F)cccc2Cl)cc1S(N)(=O)=O | SRB | 48 h | GI50 | 4.7 µM |
| COc1ccnc(COc2ccc(NC(=O)Nc3cccc(C(F)(F)F)c3)cc2)c1OC | MTT | 72 h | IC50 | 75 µM |
| Cc1cc(C)cc(COc2cc3c(cc2OCc2cc(C)cc(C)c2)[C@H]2C[C@](O)(Cc4cn(Cc5ccc(C#N)cc5)nn4)C[C@H](C)N2CC3)c1 | MTT |  | IC50 | 0.371 µM |
| COc1ccc(-c2ccc(-c3ccc(C(=N)N)nc3)s2)cc1 |  |  | GI50 | 1.68 µM |
| COc1ccc(C(=O)/C=C/c2ccc(Cl)c(Cl)c2)cc1S(N)(=O)=O | SRB | 10 µM | inhibition | 90% |
| O=C(CN1C(=O)/C(=C/c2ccco2)SC1=S)Nc1ccccc1 | MTT | 10 µM | inhibition | 23.1% |
| NC1(C(=O)N[C@@H](CCO)c2ccc(Cl)cc2)CCN(c2ncnc3[nH]ccc23)CC1 |  | 72 h | GI50 | > 8 µM |
| COc1cccc(NC(=O)CN2C(=O)/C(=C/C3CC3)SC2=S)c1 | MTT | 10 µM | inhibition | 18.6% |
| Cc1c(OCC(F)(F)F)ccnc1COc1ccc(NC(=O)Nc2ccc(Cl)cc2)cc1 | MTT | 72 h | IC50 | > 100 µM |
| CC(C)c1ccc(/C=C2\SC(=S)N(CC(=O)Nc3ccccc3)C2=O)cc1 | MTT | 10 µM | inhibition | 29% |
| Cc1cc(C)cc(COc2cc3c(cc2OCc2cc(C)cc(C)c2)[C@H]2C[C@](O)(Cc4cn(CCc5ccc(N)cc5)nn4)C[C@H](C)N2CC3)c1 | MTT |  | IC50 | 0.49 µM |
| COc1cc2ncnc(Nc3ccc(F)c(Cl)c3)c2cc1NC(=O)N/N=C/c1cccn1CCN1CCN(C)CC1 | MTT | 72 h | IC50 | 2.08 µM |
| O=C(Nc1cccc(CN2CCOCC2)c1)C1CCCN(C(=O)c2cc(C(F)(F)F)cc(C(F)(F)F)c2)C1 (centres unmarked) | WST-1 | 100 µM | inhibition | 0% |
| O=C(N/N=C/c1cccn1CCCN1CCOCC1)Nc1cc2c(Nc3ccc(F)c(Cl)c3)ncnc2cc1O[C@H]1CCOC1 | MTT | 72 h | IC50 | 6.32 µM |
| Cc1cc(C)cc(COc2cc3c(cc2OCc2cc(C)cc(C)c2)[C@H]2C[C@](O)(Cc4cn(Cc5ccc(-c6ccccc6)cc5)nn4)C[C@H](C)N2CC3)c1 | MTT |  | IC50 | 0.206 µM |
| COc1cc2ncnc(Nc3ccc(F)c(Cl)c3)c2cc1NC(=O)N/N=C/c1cccn1CCCN1CCCC1 | MTT | 72 h | IC50 | 1.56 µM |
| O=C(CN1C(=O)/C(=C/c2cccc([N+](=O)[O-])c2)SC1=S)Nc1ccccc1 | MTT | 10 µM | inhibition | 17.6% |
| COc1cc2ncnc(Nc3ccc(F)c(Cl)c3)c2cc1NC(=O)N/N=C/CN1CCCCC1 | MTT | 72 h | IC50 | 5.76 µM |
| N#Cc1cccc(NC(=O)C2CCCN(C(=O)c3cc(C(F)(F)F)cc(C(F)(F)F)c3)C2)c1 (centres unmarked) | WST-1 | 100 µM | inhibition | 0% |
